Data: ChEMBL document CHEMBL1649319, “In vitro antifungal activities of isavuconazole and comparators against rare yeast pathogens” (2010)
Converted amounts (≈) assume the structure as drawn.

System: Saccharomyces cerevisiae
Assay: Antifungal activity against Saccharomyces cerevisiae after 5 days by broth microdilution method
Assay type: functional
Conditions: 120 h

What does the source list for `OC(Cn1cncn1)(Cn1cncn1)c1ccc(F)cc1F` [FLUCONAZOLE]?
MIC50: 4 µg/mL (≈ 13.1 µM); MIC90: 16 µg/mL (≈ 52.2 µM)

System: Rhodotorula mucilaginosa
Assay: Antifungal activity against Rhodotorula mucilaginosa after 7 days by Etest
Assay type: functional
Conditions: 168 h

With `OC(Cn1cncn1)(Cn1cncn1)c1ccc(F)cc1F` [FLUCONAZOLE] as the compound, how does the MIC read?
The MIC was greater than 128 µg/mL.

And the MIC50?
The MIC50 was greater than 128 µg/mL.

What about the MIC90 of the same compound?
The MIC90 was greater than 128 µg/mL.

System: Rhodotorula mucilaginosa
Assay: Antifungal activity against Rhodotorula mucilaginosa after 7 days by broth microdilution method
Assay type: functional
Conditions: 168 h

For `OC(Cn1cncn1)(Cn1cncn1)c1ccc(F)cc1F` [FLUCONAZOLE], which MIC is on record?
The MIC was greater than 128 µg/mL.

What about the MIC50 of the same compound?
Its MIC50 is greater than 128 µg/mL.

What about the MIC90 of the same compound?
Its MIC90 is greater than 128 µg/mL.

System: Magnusiomyces capitatus
Assay: Antifungal activity against Dipodascus capitatus after 3 days by broth microdilution method
Assay type: functional
Conditions: 72 h

Which MIC50 does the source give for `OC(Cn1cncn1)(Cn1cncn1)c1ccc(F)cc1F` [FLUCONAZOLE] here?
The MIC50 was 4 µg/mL (≈ 13.1 µM).

What about the MIC90 of the same compound?
Its MIC90 is 16 µg/mL (≈ 52.2 µM).

System: Magnusiomyces capitatus
Assay: Antifungal activity against Dipodascus capitatus after 4 days by Etest
Assay type: functional
Conditions: 96 h

What does the source list for `OC(Cn1cncn1)(Cn1cncn1)c1ccc(F)cc1F` [FLUCONAZOLE]?
MIC50: 1 µg/mL (≈ 3.27 µM); MIC90: 4 µg/mL (≈ 13.1 µM)

System: Magnusiomyces capitatus
Assay: Antifungal activity against Dipodascus capitatus after 48 hrs by broth microdilution method
Assay type: functional
Conditions: not given
Outline: (§1)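 CLSI M27-A3 broth microdilution. Isolates were identified by ITS1-5.8S-ITS2 sequencing, kept at −70°C in sterile water, and revived on potato dextrose or Sabouraud agar. Drug ranges in wells were 0.015–16 or 0.125–128 μg/ml, depending on the agent. Plates were incubated at 35°C and MICs read visually at 48 h. QC strains were C. krusei ATCC 6258 and C. parapsilosis ATCC 22019.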

Which MIC50 does the source give for `OC(Cn1cncn1)(Cn1cncn1)c1ccc(F)cc1F` [FLUCONAZOLE] here?
The MIC50 was 4 µg/mL (≈ 13.1 µM).

And the MIC90?
Its MIC90 is 16 µg/mL (≈ 52.2 µM).

System: Magnusiomyces capitatus
Assay: Antifungal activity against Dipodascus capitatus after 48 hrs by Etest
Assay type: functional
Conditions: not given
Outline: (§2)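 Etest on 2% glucose-RPMI agar. Yeast suspensions were swabbed across the plates and strips applied, then incubated at 35°C for 48 h. MIC was the lowest concentration where the elliptical inhibition zone border met the strip scale. Each reading was raised to the next 2-fold dilution on the CLSI scale and converted to log2. Isolates were revived from −70°C stocks on potato dextrose or Sabouraud agar.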

For `OC(Cn1cncn1)(Cn1cncn1)c1ccc(F)cc1F` [FLUCONAZOLE], which MIC50 is on record?
Its MIC50 is 1 µg/mL (≈ 3.27 µM).

And the MIC90?
Its MIC90 is 4 µg/mL (≈ 13.1 µM).

System: Rhodotorula mucilaginosa
Assay: Antifungal activity against Rhodotorula mucilaginosa after 48 hrs by broth microdilution method
Assay type: functional
Conditions: not given
Outline: as §1

Which MIC does the source give for `OC(Cn1cncn1)(Cn1cncn1)c1ccc(F)cc1F` [FLUCONAZOLE] here?
The MIC was greater than 128 µg/mL.

And the MIC50?
The MIC50 was greater than 128 µg/mL.

And the MIC90?
The MIC90 was greater than 128 µg/mL.

System: Rhodotorula mucilaginosa
Assay: Antifungal activity against Rhodotorula mucilaginosa after 48 hrs by Etest
Assay type: functional
Conditions: not given
Outline: as §2

With `OC(Cn1cncn1)(Cn1cncn1)c1ccc(F)cc1F` [FLUCONAZOLE] as the compound, how does the MIC read?
Its MIC is greater than 128 µg/mL.

What about the MIC50 of the same compound?
Its MIC50 is greater than 128 µg/mL.

What about the MIC90 of the same compound?
Its MIC90 is greater than 128 µg/mL.

System: Saccharomyces cerevisiae
Assay: Antifungal activity against Saccharomyces cerevisiae after 48 hrs by broth microdilution method
Assay type: functional
Conditions: not given
Outline: as §1

Which results are given for `OC(Cn1cncn1)(Cn1cncn1)c1ccc(F)cc1F` [FLUCONAZOLE]?
MIC50: 4 µg/mL (≈ 13.1 µM); MIC90: 16 µg/mL (≈ 52.2 µM)

System: Saccharomyces cerevisiae
Assay: Antifungal activity against Saccharomyces cerevisiae after 48 hrs by Etest
Assay type: functional
Conditions: not given
Outline: as §2

Which results are given for `OC(Cn1cncn1)(Cn1cncn1)c1ccc(F)cc1F` [FLUCONAZOLE]?
MIC50: 4 µg/mL (≈ 13.1 µM); MIC90: 64 µg/mL (≈ 209 µM)

System: Cutaneotrichosporon mucoides
Assay: Antifungal activity against Trichosporon mucoides after 48 hrs by broth microdilution method
Assay type: functional
Conditions: not given
Outline: as §1

For `OC(Cn1cncn1)(Cn1cncn1)c1ccc(F)cc1F` [FLUCONAZOLE], which MIC50 is on record?
Its MIC50 is 2 µg/mL (≈ 6.53 µM).

What about the MIC90 of the same compound?
The MIC90 was 8 µg/mL (≈ 26.1 µM).

System: Cutaneotrichosporon mucoides
Assay: Antifungal activity against Trichosporon mucoides after 48 hrs by Etest
Assay type: functional
Conditions: not given
Outline: as §2

Which results are given for `OC(Cn1cncn1)(Cn1cncn1)c1ccc(F)cc1F` [FLUCONAZOLE]?
MIC50: 1 µg/mL (≈ 3.27 µM); MIC90: 4 µg/mL (≈ 13.1 µM)

System: Trichosporon inkin
Assay: Antifungal activity against Trichosporon inkin after 48 hrs by broth microdilution method
Assay type: functional
Conditions: not given
Outline: as §1

For `OC(Cn1cncn1)(Cn1cncn1)c1ccc(F)cc1F` [FLUCONAZOLE], which MIC50 is on record?
Its MIC50 is 2 µg/mL (≈ 6.53 µM).

What about the MIC90 of the same compound?
The MIC90 was 8 µg/mL (≈ 26.1 µM).

System: Trichosporon inkin
Assay: Antifungal activity against Trichosporon inkin after 48 hrs by Etest
Assay type: functional
Conditions: not given
Outline: as §2

What does the source list for `OC(Cn1cncn1)(Cn1cncn1)c1ccc(F)cc1F` [FLUCONAZOLE]?
MIC50: 1 µg/mL (≈ 3.27 µM); MIC90: 4 µg/mL (≈ 13.1 µM)

System: not listed separately
Assay: Antifungal activity against Trichosporon jirovecii after 48 hrs by broth microdilution method
Assay type: functional
Conditions: Cutaneotrichosporon jirovecii
Outline: as §1

Which MIC50 does the source give for `OC(Cn1cncn1)(Cn1cncn1)c1ccc(F)cc1F` [FLUCONAZOLE] here?
The MIC50 was 2 µg/mL (≈ 6.53 µM).

What about the MIC90 of the same compound?
The MIC90 was 8 µg/mL (≈ 26.1 µM).

System: not listed separately
Assay: Antifungal activity against Trichosporon jirovecii after 48 hrs by Etest
Assay type: functional
Conditions: Cutaneotrichosporon jirovecii
Outline: as §2

What does the source list for `OC(Cn1cncn1)(Cn1cncn1)c1ccc(F)cc1F` [FLUCONAZOLE]?
MIC50: 1 µg/mL (≈ 3.27 µM); MIC90: 4 µg/mL (≈ 13.1 µM)

System: not listed separately
Assay: Antifungal activity against Trichosporon domesticum after 48 hrs by broth microdilution method
Assay type: functional
Conditions: Apiotrichum domesticum
Outline: as §1

With `OC(Cn1cncn1)(Cn1cncn1)c1ccc(F)cc1F` [FLUCONAZOLE] as the compound, how does the MIC50 read?
Its MIC50 is 2 µg/mL (≈ 6.53 µM).

And the MIC90?
The MIC90 was 8 µg/mL (≈ 26.1 µM).

System: not listed separately
Assay: Antifungal activity against Trichosporon domesticum after 48 hrs by Etest
Assay type: functional
Conditions: Apiotrichum domesticum
Outline: as §2

What does the source list for `OC(Cn1cncn1)(Cn1cncn1)c1ccc(F)cc1F` [FLUCONAZOLE]?
MIC50: 1 µg/mL (≈ 3.27 µM); MIC90: 4 µg/mL (≈ 13.1 µM)

System: Trichosporon asahii
Assay: Antifungal activity against Trichosporon asahii after 48 hrs by broth microdilution method
Assay type: functional
Conditions: not given
Outline: as §1

What does the source list for `OC(Cn1cncn1)(Cn1cncn1)c1ccc(F)cc1F` [FLUCONAZOLE]?
MIC50: 2 µg/mL (≈ 6.53 µM); MIC90: 8 µg/mL (≈ 26.1 µM)

System: Trichosporon asahii
Assay: Antifungal activity against Trichosporon asahii after 48 hrs by Etest
Assay type: functional
Conditions: not given
Outline: as §2

With `OC(Cn1cncn1)(Cn1cncn1)c1ccc(F)cc1F` [FLUCONAZOLE] as the compound, how does the MIC50 read?
The MIC50 was 1 µg/mL (≈ 3.27 µM).

What about the MIC90 of the same compound?
Its MIC90 is 4 µg/mL (≈ 13.1 µM).

System: Cutaneotrichosporon mucoides
Assay: Antifungal activity against Trichosporon mucoides assessed as percent susceptible isolates after 48 hrs by broth microdilution method
Assay type: functional
Conditions: not given
Outline: (§3)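 Broth microdilution MICs (CLSI, 35°C, visual read at 48 h) were sorted into categories using CLSI M27-A3 triazole breakpoints. Susceptible was ≤1 or ≤8 μg/ml, SDD was 2 or 16–32 μg/ml, and resistant was ≥4 or ≥64 μg/ml, depending on the agent. Each category is the percentage of isolates falling in it.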

With `OC(Cn1cncn1)(Cn1cncn1)c1ccc(F)cc1F` [FLUCONAZOLE] as the compound, how does the MIC50 read?
The MIC50 was 2 µg/mL (≈ 6.53 µM).

And the MIC90?
Its MIC90 is 8 µg/mL (≈ 26.1 µM).

System: Cutaneotrichosporon mucoides
Assay: Antifungal activity against Trichosporon mucoides assessed as percent susceptible/dose-dependent isolates after 48 hrs by broth microdilution method
Assay type: functional
Conditions: not given
Outline: as §3

With `OC(Cn1cncn1)(Cn1cncn1)c1ccc(F)cc1F` [FLUCONAZOLE] as the compound, how does the MIC50 read?
The MIC50 was 2 µg/mL (≈ 6.53 µM).

And the MIC90?
Its MIC90 is 8 µg/mL (≈ 26.1 µM).

System: Trichosporon
Assay: Antifungal activity against Trichosporon sp. after 3 days by broth microdilution method
Assay type: functional
Conditions: 72 h

Which results are given for `OC(Cn1cncn1)(Cn1cncn1)c1ccc(F)cc1F` [FLUCONAZOLE]?
MIC50: 2 µg/mL (≈ 6.53 µM); MIC90: 8 µg/mL (≈ 26.1 µM)

System: Trichosporon
Assay: Antifungal activity against Trichosporon sp. after 4 days by Etest
Assay type: functional
Conditions: 96 h

For `OC(Cn1cncn1)(Cn1cncn1)c1ccc(F)cc1F` [FLUCONAZOLE], which MIC50 is on record?
The MIC50 was 1 µg/mL (≈ 3.27 µM).

And the MIC90?
The MIC90 was 4 µg/mL (≈ 13.1 µM).
